The values that follow come from ChEMBL document CHEMBL1125496, “New potent mitomycin derivatives: synthesis and antitumor activity of 7,7-(ethylenedioxy)mitomycins” (J Med Chem, 1992).

The subject of assay [1] is Mus musculus. The assay can be described thus: In vivo antitumor activity against P388 leukemia cells (ip)in mice and maximal increase in life span calculated as (T/C-1)*100 at the optimal dose of 2.5 mg/kg (%ILS max of mitomycin C at the optimal dose of 4.0 mg/kg). The format is functional.
For assay [2], the system named is HeLa. As to the kind of experiment: In vitro anticellular activity against HeLa cells. Format: functional, cell-based, Homo sapiens. The method in brief: (§1)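 HeLa S3 cells seeded on day 0, then exposed to drug for 1 h on day 1. Anticellular activity determined by a previously described method and reported as 1 h IC50 in μM.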
Assay [3] concerns Mus musculus. As to the kind of experiment: In vivo antitumor activity against P388 leukemia cells (ip)in mice and maximal increase in life span calculated as (T/C-1)*100 at the optimal dose of 5 mg/kg (%ILS max of mitomycin C at the optimal dose of 4.0 mg/kg). Format: functional.
In assay [4] the test system is Mus musculus. As to the kind of experiment: In vivo antitumor activity against P388 leukemia cells (ip)in mice and maximal increase in life span calculated as (T/C-1)*100 at the optimal dose of 13 mg/kg (%ILS max of mitomycin C at the optimal dose of 6.0 mg/kg). The format is functional.
In assay [5] the test system is Mus musculus. As to the kind of experiment: In vivo antitumor activity against P388 leukemia cells (ip)in mice and maximal increase in life span calculated as (T/C-1)*100 at the optimal dose of 3 mg/kg (%ILS max of mitomycin C at the optimal dose of 6.0 mg/kg). The format is functional.
For assay [6], the system named is Mus musculus. The assay can be described thus: In vivo antitumor activity against P388 leukemia cells (ip)in mice and maximal increase in life span calculated as (T/C-1)*100 at the optimal dose of 5 mg/kg (%ILS max of mitomycin C at the optimal dose of 6.0 mg/kg). Format: functional.
For assay [7], the system named is Mus musculus. As to the kind of experiment: In vivo antitumor activity against P388 leukemia cells (ip)in mice and maximal increase in life span calculated as (T/C-1)*100 at the optimal dose of 3.1 mg/kg (%ILS max of mitomycin C at the optimal dose of 4.0 mg/kg). The format is functional.
In assay [8] the test system is Mus musculus. As to the kind of experiment: In vivo antitumor activity against P388 leukemia cells (ip)in mice and maximal increase in life span calculated as (T/C-1)*100 at the optimal dose of 13 mg/kg (%ILS max of mitomycin C at the optimal dose of 4.0 mg/kg). Format: functional.
For assay [9], the system named is HeLa. As to the kind of experiment: The compound was tested in vitro for its anticellular activity against HeLa cells. Format: functional, cell-based. The conditions noted are these: Homo sapiens. The method in brief: as §1
Assay [10] deals with Mus musculus. As to the kind of experiment: In vivo antitumor activity against P388 leukemia cells (ip)in mice and maximal increase in life span calculated as (T/C-1)*100 at the optimal dose of 0.75 mg/kg (%ILS max of mitomycin C at the optimal dose of 6.0 mg/kg). Format: functional.
Assay [11] has as its system Mus musculus. The assay can be described thus: In vivo antitumor activity against P388 leukemia cells (ip)in mice and maximal increase in life span calculated as (T/C-1)*100 at the optimal dose of 0.39 mg/kg (%ILS max of mitomycin C at the optimal dose of 4.0 mg/kg). Format: functional.
The test system of assay [12] is Mus musculus. As to the kind of experiment: TIn vivo antitumor activity against P388 leukemia cells (ip)in mice and maximal increase in life span calculated as (T/C-1)*100 at the optimal dose of 5 mg/kg (%ILS max of mitomycin C at the optimal dose of 4.0 mg/kg). The format is functional.
Assay [13] deals with Mus musculus. The assay can be described thus: In vivo antitumor activity against P388 leukemia cells (ip)in mice and maximal increase in life span calculated as (T/C-1)*100 at the optimal dose of 0.50 mg/kg (%ILS max of mitomycin C at the optimal dose of 6.0 mg/kg). The format is functional.
Assay [14] deals with Mus musculus. The assay can be described thus: In vivo antitumor activity against P388 leukemia cells (ip)in mice and maximal increase in life span calculated as (T/C-1)*100 at the optimal dose of 2.5 mg/kg (%ILS max of mitomycin C at the optimal dose of 6.0 mg/kg). The format is functional.
Assay [15] relates to Mus musculus. As to the kind of experiment: In vivo antitumor activity against P388 leukemia cells (ip)in mice and maximal increase in life span calculated as (T/C-1)*100 at the optimal dose of 4.0-6.0 mg/kg. Format: functional.

The IC50 is the concentration needed to halve the response being measured. The low end stands for greater potency, the high end for weaker potency. Consider `CO[C@@]12[C@H](COC(N)=O)C3=C(C(=O)C(C)C4(OCCO4)C3=O)N1C[C@H]1[C@@H]2N1C` (stereo partly specified), for which the ILS max in the assay on Mus musculus [1] is recorded as 53%. In the assay with HeLa [2] (Homo sapiens, HeLa), this molecule returned a half-maximal inhibitory concentration (IC50) of 600 nM.

As to `CC1C(=O)C2=C(C(=O)C13OCCO3)[C@H](COC(N)=O)[C@@]1(O)[C@@H]3[C@H](CN21)N3C` (stereo partly specified), in the assay with HeLa [2] (Homo sapiens, HeLa), the half-inhibitory concentration (IC50) came to 4400 nM. For the same molecule, in the assay with Mus musculus [3], the ILS max is reported as 73%.

Turning to `CC(=O)OC1=C(C)C2(OCCO2)C(=O)C2=C1N1C[C@H]3[C@H](N3C)[C@]1(O)[C@H]2COC(N)=O` (stereo partly specified), in the assay with HeLa [2] (Homo sapiens, HeLa), half-maximal inhibition (IC50) was put at 4400 nM. For the same molecule, the ILS max in the assay on Mus musculus [4] is on record as 71%.

`CO[C@@]12[C@H](COC(N)=O)C3=C(C(OC(=O)c4ccccc4)=C(C)C4(OCCO4)C3=O)N1C[C@@H]1N[C@@H]12` had a concentration for half-maximal inhibition (IC50) in the assay on HeLa [2] (Homo sapiens, HeLa) of 540 nM. Also, the ILS max with Mus musculus [5] was 71%.

In the assay with HeLa [2] (Homo sapiens, HeLa), `CO[C@@]12[C@H](COC(N)=O)C3=C(C(OC(=O)CCC(C)=O)=C(C)C4(OCCO4)C3=O)N1C[C@@H]1N[C@@H]12` came in with an IC50 of 590 nM. Moreover, the ILS max in the assay with Mus musculus [6] is 80%.

In the assay with HeLa [2] (Homo sapiens, HeLa), `COC1=C(C)C2(OCCO2)C(=O)C2=C1N1C[C@@H]3N[C@@H]3[C@]1(OC)[C@@H]2COC(N)=O` returned an IC50 of 20000 nM. For the same molecule, in the assay on Mus musculus [7], the ILS max is 41%.

In turn, `CCCCCCCC(=O)OC1=C(C)C2(OCCO2)C(=O)C2=C1N1C[C@@H]3N[C@@H]3[C@]1(OC)[C@@H]2COC(N)=O` came in with an IC50 in the assay on HeLa [2] (Homo sapiens, HeLa) of 360 nM. This counts as sub-micromolar.

The molecule `CN1[C@H]2[C@@H]1CN1C3=C(C(=O)C4(OCCO4)C(C)(Cl)C3=O)[C@H](COC(N)=O)[C@@]21O` (stereo partly specified) came in with an IC50 in the assay on HeLa [2] (Homo sapiens, HeLa) of 50000 nM. Also, in the assay with Mus musculus [8], the ILS max was 59%.

As for `CO[C@@]12[C@H](COC(N)=O)C3=C(C(OC(=O)C(C)(C)C)=C(C)C4(OCCO4)C3=O)N1C[C@@H]1N[C@@H]12`, in the assay with HeLa [9], the IC50 worked out at 8100 nM.

The molecule `CCCCCCCCCCCC(=O)OC1=C(C)C2(OCCO2)C(=O)C2=C1N1C[C@@H]3N[C@@H]3[C@]1(OC)[C@@H]2COC(N)=O` had a 50% inhibitory concentration (IC50) with HeLa [2] (Homo sapiens, HeLa) of 94 nM. For the same molecule, in the assay on Mus musculus [10], the ILS max is on record as 67%.

As to `CO[C@@]12[C@H](COC(N)=O)C3=C(C(=O)C(C)C4(OCCO4)C3=O)N1C[C@@H]1N[C@@H]12` (stereo partly specified), the ILS max in the assay on Mus musculus [11] is 69%. In addition, the IC50 with HeLa [2] (Homo sapiens, HeLa) is 41 nM.

`CO[C@]12[C@@H]3[C@H](CN1C1=C(C(=O)C4(OCCO4)C(C)C1=O)[C@@H]2COC(N)=O)N3C` (stereo partly specified): in the assay on HeLa [2] (Homo sapiens, HeLa), the half-inhibitory concentration (IC50) is 3100 nM. For the same molecule, in the assay with Mus musculus [12], the ILS max is reported as 80%.

On to `CO[C@@]12[C@H](COC(N)=O)C3=C(C(OC(C)=O)=C(C)C4(OCCO4)C3=O)N1C[C@@H]1N[C@@H]12`, for which, in the assay on HeLa [2] (Homo sapiens, HeLa), the half-inhibitory concentration (IC50) was 4400 nM. The ILS max in the assay with Mus musculus [13] is listed as 63%.

Take `CCOC(=O)OC1=C(C)C2(OCCO2)C(=O)C2=C1N1C[C@@H]3N[C@@H]3[C@]1(OC)[C@@H]2COC(N)=O`: in the assay on HeLa [9], inhibition was half-maximal at 870 nM (IC50).

In the assay on HeLa [2] (hela), `CO[C@@]12[C@H](COC(N)=O)C3=C(C(=O)C(C)(Cl)C4(OCCO4)C3=O)N1C[C@@H]1N[C@@H]12` (stereo in doubt; 13b) came in with an IC50 of 3200 nM. For the same molecule, in the assay on Mus musculus [14], the ILS max is on record as 60%.

Consider `CO[C@@]12[C@H](COC(N)=O)C3=C(C(=O)C(C)(Cl)C4(OCCO4)C3=O)N1C[C@@H]1N[C@@H]12` (stereo in doubt; 13c), for which inhibition in the assay on HeLa [2] (hela) was half-maximal at 590 nM (IC50). The ILS max in the assay on Mus musculus [14] is listed as 73%.

In the assay with HeLa [2] (Homo sapiens, HeLa), `CO[C@@]12[C@H](COC(N)=O)C3=C(C(=O)C(C)=C(N)C3=O)N1C[C@@H]1N[C@@H]12` [MITOMYCIN] registered a half-maximal inhibitory concentration (IC50) of 810 nM. Also, in the assay with Mus musculus [15], the ILS max is given as 52%.
